The source of these data is ChEMBL document CHEMBL1151330, “Facile total synthesis and antimicrobial activity of the marine fatty acids (Z)-2-methoxy-5-hexadecenoic acid and (Z)-2-methoxy-6-hexadecenoic acid” (1998).

Common to all, as to assay type: functional
Test [1] has as its system Staphylococcus aureus. The test can be described thus: Antibacterial activity against Staphylococcus aureus ATCC 25923 after overnight incubation. The essentials:
(§1)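 Broth microdilution per NCCLS: 200 µL of the α-methoxylated fatty acid in Mueller-Hinton broth, inoculated with 10⁵ CFU, incubated overnight at 37 °C. MIC taken as the highest dilution inhibiting growth, compared with an uninoculated chemical-control well. At least three separate experiments, each in duplicate.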

Test [2] deals with Escherichia coli. The test can be described thus: Antibacterial activity against Escherichia coli ATCC 25922 after overnight incubation. The gist of the method: as §1
Test [3] deals with Pseudomonas aeruginosa. Put plainly: Antibacterial activity against Pseudomonas aeruginosa ATCC 27853 after overnight incubation. The essentials: as §1
Test [4] concerns Enterococcus faecalis. Put plainly: Antibacterial activity against Streptococcus faecalis group D ATCC 29212 after overnight incubation. The gist of the method:
as §1

Consider `CCCCCCCCCCCCCCC(OC)C(=O)O` (configuration not stated), for which the minimum inhibitory concentration (MIC) in test [1], in test [2], in test [3] and in test [4] was more than 100 µg/mL each time.

`CCCCCCCCCC/C=C\CC[C@H](OC)C(=O)O`: the MIC (as a rule, the smallest concentration in the dilution series that meets the test's criterion for growth inhibition) in test [1] was 350 µM; in test [2], more than 200 µg/mL; in test [3], more than 200 µg/mL; in test [4], 350 µM.

For the compound `CCCCCCCCC/C=C\CCCC(OC)C(=O)O` (configuration not stated), the MIC is 350 µM in test [1], more than 200 µg/mL in test [2], more than 200 µg/mL in test [3] and 350 µM in test [4].
